The nature of this data set: Circular dichroism. The class given is physicochemical. The following applies: CD, PBS pH 7.4 (aqueous), 200 μM peptide, 25 °C, from MRE at 222 nm. The gist of the method:
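Spectra taken at 25 °C in PBS (137 mM NaCl, 2.7 mM KCl, 10 mM Na2HPO4, 1.8 mM KH2PO4, pH 7.4) with 200 μM peptide in a 0.1 cm quartz cuvette. Scanned 195–260 nm at 5 nm min−1, 0.50 nm bandwidth, 16 s integration. A single scan was solvent-corrected and converted to MRE. Helicity was calculated using the number of residues in the potential helical region and an empirical end-effect correction.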
(CD spectra are sensitive to the conformation of chiral molecules.)

Square brackets hold non-standard residues; d marks the D form. Ends that are not written are not given here. Orn = NCCC[C@H](N)C(=O)O; Dab = NCC[C@H](N)C(=O)O; Dap = NC[C@H](N)C(=O)O

Consider 2 substances from article PMC11665275 (Organic & Biomolecular Chemistry, 2024).

As to AMRL[Dab]KFF[Dab]DFILQRKK [5_2–9_2], the “% Helicity in PBS (value in parentheses)” value worked out at 0.9%. For AMRL[Orn]KFF[Dap]DFILQRKK [5_3–9_1] the value was 0.1%.
